The results in this text go back to ChEMBL document CHEMBL3745647, “Design, synthesis and biological evaluation of pyrazolyl-nitroimidazole derivatives as potential EGFR/HER-2 kinase inhibitors” (Bioorg Med Chem Lett, 2016).

The subject of the first data set is HeLa. The data set can be described thus: Antiproliferative activity against human HeLa cells after 12 hrs by MTT assay. The class given is functional, cell-based.
Conditions: not given
As to `CC(=O)N1N=C(c2ccc(C(F)(F)F)cc2)CC1c1ccc(C(=O)OC(C)Cn2c([N+](=O)[O-])cnc2C)cc1` (configuration not stated), the IC50 came to 0.42 µM.
For `CC(=O)N1N=C(c2ccc(F)cc2)CC1c1ccc(C(=O)OCCn2c([N+](=O)[O-])cnc2C)cc1` (configuration not stated), the IC50 was determined as 2.45 µM.
Turning to `CCOc1ccc(C2=NN(C(C)=O)C(c3ccc(C(=O)OCCn4c([N+](=O)[O-])cnc4C)cc3)C2)cc1` (configuration not stated), the IC50 was found to be 31.4 µM.
The compound `CC(=O)N1N=C(c2ccc(Cl)cc2)CC1c1ccc(C(=O)OCCn2c([N+](=O)[O-])cnc2C)cc1` (configuration not stated) came in with an IC50 of 4.13 µM.
As to `CC(=O)N1N=C(c2ccccc2)CC1c1ccc(C(=O)OC(C)Cn2c([N+](=O)[O-])cnc2C)cc1` (configuration not stated), the IC50 came to 45.2 µM.

The next data set deals with Receptor tyrosine-protein kinase erbB-2 (Homo sapiens, UniProt P04626). Briefly: Inhibition of His-tagged human HER-2 cytoplasmic domain (676-1245 aa) (unknown origin) assessed as inhibition of autophosphorylation by TR-fluorometry.
Sequence of Receptor tyrosine-protein kinase erbB-2 (P04626 whole entry, the tested form may be a part): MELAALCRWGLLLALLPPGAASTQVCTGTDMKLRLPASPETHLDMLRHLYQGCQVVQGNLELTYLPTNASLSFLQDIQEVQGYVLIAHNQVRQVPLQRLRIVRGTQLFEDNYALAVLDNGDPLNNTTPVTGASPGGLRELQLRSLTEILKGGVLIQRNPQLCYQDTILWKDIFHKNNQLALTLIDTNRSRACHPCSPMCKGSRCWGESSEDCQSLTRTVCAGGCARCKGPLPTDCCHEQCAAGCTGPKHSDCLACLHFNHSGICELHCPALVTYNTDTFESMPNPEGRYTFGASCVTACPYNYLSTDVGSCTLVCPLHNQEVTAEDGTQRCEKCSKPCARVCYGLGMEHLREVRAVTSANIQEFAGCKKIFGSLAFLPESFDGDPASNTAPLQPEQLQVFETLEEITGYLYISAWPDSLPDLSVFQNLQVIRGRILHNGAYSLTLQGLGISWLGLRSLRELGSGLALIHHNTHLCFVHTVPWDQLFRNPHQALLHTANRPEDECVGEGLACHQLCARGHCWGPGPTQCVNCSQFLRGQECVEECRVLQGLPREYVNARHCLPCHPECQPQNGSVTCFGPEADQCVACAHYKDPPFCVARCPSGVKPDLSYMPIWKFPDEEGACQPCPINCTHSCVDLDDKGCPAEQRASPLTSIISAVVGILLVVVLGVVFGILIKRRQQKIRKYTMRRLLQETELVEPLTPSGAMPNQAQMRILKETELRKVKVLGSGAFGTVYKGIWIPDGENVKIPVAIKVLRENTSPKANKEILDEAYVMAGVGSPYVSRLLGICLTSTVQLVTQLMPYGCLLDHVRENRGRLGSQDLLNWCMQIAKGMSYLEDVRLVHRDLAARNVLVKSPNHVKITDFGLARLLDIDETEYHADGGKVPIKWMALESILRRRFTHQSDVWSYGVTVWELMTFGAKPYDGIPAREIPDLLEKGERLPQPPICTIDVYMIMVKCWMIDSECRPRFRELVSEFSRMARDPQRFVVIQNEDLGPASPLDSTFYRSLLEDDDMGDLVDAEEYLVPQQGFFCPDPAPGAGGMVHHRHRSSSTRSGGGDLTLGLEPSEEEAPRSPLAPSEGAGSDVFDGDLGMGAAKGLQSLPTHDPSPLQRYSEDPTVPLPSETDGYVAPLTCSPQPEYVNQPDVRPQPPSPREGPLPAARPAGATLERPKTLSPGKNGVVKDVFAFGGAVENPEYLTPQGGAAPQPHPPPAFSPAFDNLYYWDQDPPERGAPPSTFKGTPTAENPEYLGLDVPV
Conditions: not given
For the compound `CC(=O)N1N=C(c2ccc(C(F)(F)F)cc2)CC1c1ccc(C(=O)OC(C)Cn2c([N+](=O)[O-])cnc2C)cc1` (configuration not stated), the IC50 worked out at 5.62 µM.
On to `CC(=O)N1N=C(c2ccc(F)cc2)CC1c1ccc(C(=O)OCCn2c([N+](=O)[O-])cnc2C)cc1` (configuration not stated), for which the IC50 was 4.07 µM.
`CCOc1ccc(C2=NN(C(C)=O)C(c3ccc(C(=O)OCCn4c([N+](=O)[O-])cnc4C)cc3)C2)cc1` (configuration not stated): the IC50 came to 14.9 µM.
As for `CC(=O)N1N=C(c2ccc(Cl)cc2)CC1c1ccc(C(=O)OCCn2c([N+](=O)[O-])cnc2C)cc1` (configuration not stated), the IC50 was 4.1 µM.
Consider `CC(=O)N1N=C(c2ccccc2)CC1c1ccc(C(=O)OC(C)Cn2c([N+](=O)[O-])cnc2C)cc1` (configuration not stated), for which the IC50 worked out at 17 µM.

The next data set deals with MCF7. Briefly: Antiproliferative activity against human MCF7 cells after 12 hrs by MTT assay. As to conditions: MCF7, 12 h. The class given is functional, cell-based. (Formazan colour is commonly taken as a measure of viable cells.)
Turning to `CC(=O)N1N=C(c2ccc(C(F)(F)F)cc2)CC1c1ccc(C(=O)OC(C)Cn2c([N+](=O)[O-])cnc2C)cc1` (configuration not stated), the IC50 stood at 2.18 µM.
In turn, `CC(=O)N1N=C(c2ccc(F)cc2)CC1c1ccc(C(=O)OCCn2c([N+](=O)[O-])cnc2C)cc1` (configuration not stated) yielded an IC50 of 1.67 µM.
The compound `CCOc1ccc(C2=NN(C(C)=O)C(c3ccc(C(=O)OCCn4c([N+](=O)[O-])cnc4C)cc3)C2)cc1` (configuration not stated) displayed an IC50 of 20.6 µM.
For `CC(=O)N1N=C(c2ccc(Cl)cc2)CC1c1ccc(C(=O)OCCn2c([N+](=O)[O-])cnc2C)cc1` (configuration not stated), the IC50 came to 2.27 µM.
On to `CC(=O)N1N=C(c2ccccc2)CC1c1ccc(C(=O)OC(C)Cn2c([N+](=O)[O-])cnc2C)cc1` (configuration not stated), for which the IC50 came out at 49.9 µM.

Another data set has as its system HepG2. Briefly: Antiproliferative activity against human HepG2 cells after 12 hrs by MTT assay. In kind it is functional, cell-based. To be noted: HepG2, 12 h.
For `CC(=O)N1N=C(c2ccc(C(F)(F)F)cc2)CC1c1ccc(C(=O)OC(C)Cn2c([N+](=O)[O-])cnc2C)cc1` (configuration not stated), the IC50 was 2.21 µM.
`CC(=O)N1N=C(c2ccc(F)cc2)CC1c1ccc(C(=O)OCCn2c([N+](=O)[O-])cnc2C)cc1` (configuration not stated) had an IC50 of 1.89 µM.
`CCOc1ccc(C2=NN(C(C)=O)C(c3ccc(C(=O)OCCn4c([N+](=O)[O-])cnc4C)cc3)C2)cc1` (configuration not stated) displayed an IC50 of 19.3 µM.
With `CC(=O)N1N=C(c2ccc(Cl)cc2)CC1c1ccc(C(=O)OCCn2c([N+](=O)[O-])cnc2C)cc1` (configuration not stated), the IC50 stood at 3.31 µM.
Still for that read-out and setting: for `CC(=O)N1N=C(c2ccccc2)CC1c1ccc(C(=O)OC(C)Cn2c([N+](=O)[O-])cnc2C)cc1` (configuration not stated) the value was 43.8 µM.

System in a further data set: not listed separately
The data set can be described thus: Antiproliferative activity against mouse B16F10 cells after 12 hrs by MTT assay. In kind it is functional, cell-based. To be noted: B16-F10, 12 h.
`CC(=O)N1N=C(c2ccc(C(F)(F)F)cc2)CC1c1ccc(C(=O)OC(C)Cn2c([N+](=O)[O-])cnc2C)cc1` (configuration not stated): the IC50 amounted to 5.87 µM.
The same measure, in the same setting: for `CC(=O)N1N=C(c2ccc(F)cc2)CC1c1ccc(C(=O)OCCn2c([N+](=O)[O-])cnc2C)cc1` (configuration not stated) the value was 4.19 µM.
`CCOc1ccc(C2=NN(C(C)=O)C(c3ccc(C(=O)OCCn4c([N+](=O)[O-])cnc4C)cc3)C2)cc1` (configuration not stated) yielded an IC50 of 38.9 µM.
As for `CC(=O)N1N=C(c2ccc(Cl)cc2)CC1c1ccc(C(=O)OCCn2c([N+](=O)[O-])cnc2C)cc1` (configuration not stated), the IC50 stood at 4.82 µM.
In turn, `CC(=O)N1N=C(c2ccccc2)CC1c1ccc(C(=O)OC(C)Cn2c([N+](=O)[O-])cnc2C)cc1` (configuration not stated) displayed an IC50 of 68.2 µM.

For the next data set, the target named is Epidermal growth factor receptor (Homo sapiens, UniProt P00533). The data set can be described thus: Inhibition of His-tagged EGFR cytoplasmic domain (645-1186 aa) (unknown origin) assessed as inhibition of autophosphorylation by TR-fluorometry. As to conditions: read-out: IC50.
Sequence of Epidermal growth factor receptor (P00533 whole entry, the tested form may be a part): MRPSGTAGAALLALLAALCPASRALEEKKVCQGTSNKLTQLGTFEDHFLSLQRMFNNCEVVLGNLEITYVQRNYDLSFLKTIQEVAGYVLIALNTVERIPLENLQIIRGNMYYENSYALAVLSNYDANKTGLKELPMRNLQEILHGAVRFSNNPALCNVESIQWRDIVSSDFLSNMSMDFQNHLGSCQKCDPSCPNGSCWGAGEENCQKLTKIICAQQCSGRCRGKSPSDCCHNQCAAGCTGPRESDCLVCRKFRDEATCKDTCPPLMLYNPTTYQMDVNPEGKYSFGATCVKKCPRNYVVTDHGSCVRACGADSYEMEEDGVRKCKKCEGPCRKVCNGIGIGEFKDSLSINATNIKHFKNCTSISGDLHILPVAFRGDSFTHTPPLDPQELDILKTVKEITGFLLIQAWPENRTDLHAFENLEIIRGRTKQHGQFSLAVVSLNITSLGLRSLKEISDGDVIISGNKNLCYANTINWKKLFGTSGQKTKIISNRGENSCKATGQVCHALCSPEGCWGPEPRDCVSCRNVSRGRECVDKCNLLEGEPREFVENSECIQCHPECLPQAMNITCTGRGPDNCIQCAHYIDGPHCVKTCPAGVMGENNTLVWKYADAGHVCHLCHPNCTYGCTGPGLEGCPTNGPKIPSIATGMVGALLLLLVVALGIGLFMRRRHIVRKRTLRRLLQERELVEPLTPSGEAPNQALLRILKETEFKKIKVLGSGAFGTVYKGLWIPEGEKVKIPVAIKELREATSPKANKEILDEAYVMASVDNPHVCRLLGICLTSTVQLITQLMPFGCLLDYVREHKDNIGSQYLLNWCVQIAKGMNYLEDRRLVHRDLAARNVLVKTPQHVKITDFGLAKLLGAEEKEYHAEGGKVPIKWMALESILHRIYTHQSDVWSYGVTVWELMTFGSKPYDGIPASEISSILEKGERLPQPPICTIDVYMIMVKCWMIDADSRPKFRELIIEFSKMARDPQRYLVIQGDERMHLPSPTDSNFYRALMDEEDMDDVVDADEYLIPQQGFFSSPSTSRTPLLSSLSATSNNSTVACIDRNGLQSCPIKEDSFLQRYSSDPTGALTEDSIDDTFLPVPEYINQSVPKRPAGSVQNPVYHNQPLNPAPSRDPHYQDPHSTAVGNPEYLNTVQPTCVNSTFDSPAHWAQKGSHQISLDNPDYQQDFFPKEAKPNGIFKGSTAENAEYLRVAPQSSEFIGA
On to `CC(=O)N1N=C(c2ccc(C(F)(F)F)cc2)CC1c1ccc(C(=O)OC(C)Cn2c([N+](=O)[O-])cnc2C)cc1` (configuration not stated), for which the IC50 is 6.67 µM.
Same read-out and setting: then `CCOc1ccc(C2=NN(C(C)=O)C(c3ccc(C(=O)OCCn4c([N+](=O)[O-])cnc4C)cc3)C2)cc1` (configuration not stated), with 15.2 µM; and `CC(=O)N1N=C(c2ccc(Cl)cc2)CC1c1ccc(C(=O)OCCn2c([N+](=O)[O-])cnc2C)cc1` (configuration not stated), with 7.37 µM.
Consider `CC(=O)N1N=C(c2ccccc2)CC1c1ccc(C(=O)OC(C)Cn2c([N+](=O)[O-])cnc2C)cc1` (configuration not stated), for which the IC50 came to 12.2 µM.

The data set is the same for the next values; noted with them: read-out: pIC50 (converted).
`CC(=O)N1N=C(c2ccc(C(F)(F)F)cc2)CC1c1ccc(C(=O)OC(C)Cn2c([N+](=O)[O-])cnc2C)cc1` (configuration not stated): the IC50 is 6.68 µM.
In the case of `CCOc1ccc(C2=NN(C(C)=O)C(c3ccc(C(=O)OCCn4c([N+](=O)[O-])cnc4C)cc3)C2)cc1` (configuration not stated), the IC50 is 15.2 µM.
Turning to `CC(=O)N1N=C(c2ccc(Cl)cc2)CC1c1ccc(C(=O)OCCn2c([N+](=O)[O-])cnc2C)cc1` (configuration not stated), the IC50 is 7.38 µM.
For the compound `CC(=O)N1N=C(c2ccccc2)CC1c1ccc(C(=O)OC(C)Cn2c([N+](=O)[O-])cnc2C)cc1` (configuration not stated), the IC50 was 12.2 µM.

System in another data set: not listed separately
The data set can be described thus: Cytotoxicity against human HEK293T cells for 24 hrs by MTT assay. The class given is cell-based, HEK-293T.
Conditions: not given
The method, boiled down:
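293T human kidney epithelial cells exposed to multiple concentrations and viability read by MTT.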
Compound `C#Cc1cccc(Nc2ncnc3cc(OCCOC)c(OCCOC)cc23)c1` [ERLOTINIB] returned a CC50 at 24 h of 105 µM.
The compound `CC(=O)N1N=C(c2ccc(C(F)(F)F)cc2)CC1c1ccc(C(=O)OC(C)Cn2c([N+](=O)[O-])cnc2C)cc1` (configuration not stated) registered a cytotoxic concentration (CC50) at 24 h of 92.6 µM.
Turning to `CC(=O)N1N=C(c2ccc(F)cc2)CC1c1ccc(C(=O)OCCn2c([N+](=O)[O-])cnc2C)cc1` (configuration not stated), the CC50 at 24 h turned out to be 118 µM.
Take `CC(=O)N1N=C(c2ccc(Cl)cc2)CC1c1ccc(C(=O)OCCn2c([N+](=O)[O-])cnc2C)cc1` (configuration not stated): the CC50 at 24 h is 138 µM.

Usually CC50 stands for the concentration at which the toxic effect on the cells reaches its halfway point. Low values mean greater toxicity to the cells, high ones lower toxicity to the cells.
